Results as given in ChEMBL document CHEMBL1125376, “Class III antiarrhythmic activity of novel substituted 4-[(methylsulfonyl)amino]benzamides and sulfonamides” (J Med Chem, 1992).
Where “and” joins values, the source holds several entries; their conditions need not be identical. Equal entries are not always repeated. Blank lines part the entries; values can stand above or below the compound they belong to.

Columns and labels:
[1] = Maximum rate of depolarization of the upstroke of the action potential at 3 uM concentration; parameters: unit not given beside the values
Summary of the method: (§1)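 Purkinje fiber bundles from pentobarbital-anesthetized mongrel dogs, superfused at 37.5-38.0 °C with Tyrode's solution (95% O2-5% CO2, pH 7.3-7.4). Stimulation with 2.0 ms square pulses at 2× threshold. Fibers equilibrated at least 1 h before drug. Action potentials recorded at four to six sites, control vs drug, and averaged per fiber.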

[2] = tested on: Canis familiaris; experiment: Effect on atrial effective refractory period, after intravenous administration in open-chest anesthetized dogs at dose of 1.0 mg/kg
[3] = organism: Canis familiaris; experiment: Effect on the transmembrane potential of dog Purkinje fibers paced at a basic cycle length of stimulation of 300 ms, repolarization time to -60 mV at 0.3 uM concentration; format: functional; settings: Canis lupus familiaris, Purkinje fiber
Summary of the method: (§2)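 Purkinje fiber bundles were taken from pentobarbital-anesthetized mongrel dogs. They were superfused at 37.5-38.0 °C with Tyrode's (mM: NaCl 138, KCl 4, CaCl2 2, NaHCO3 24, MgCl2 0.5, Na2HPO4 1.8, dextrose 5) gassed with 95% O2-5% CO2, pH 7.3-7.4. Stimulation used 2.0 ms pulses at twice threshold. Fibers were equilibrated ≥1 h before drug. Action potentials were recorded at 4-6 sites and averaged per fiber.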

[4] = organism: Canis familiaris; experiment: Effect on the transmembrane potential of dog Purkinje fibers paced at a basic cycle length of stimulation of 300 ms, repolarization time to -60 mV, at a concentration of 3 uM; format: functional; settings: Canis lupus familiaris, Purkinje fiber; summary of the method: as §2
[5] = organism: Canis familiaris; experiment: Effect on the transmembrane potential of dog Purkinje fibers paced at a basic cycle length of stimulation of 1000 ms, repolarization time to -60 mV at 0.3 uM concentration; format: functional; settings: Canis lupus familiaris, Purkinje fiber; summary of the method: as §2
[6] = organism: Canis familiaris; experiment: Effect on the transmembrane potential of dog Purkinje fibers paced at a basic cycle length of stimulation of 1000 ms, repolarization time to -60 mV, at a concentration of 3 uM; format: functional; settings: Canis lupus familiaris, Purkinje fiber; summary of the method: as §2
[7] = organism: Canis familiaris; experiment: Effect on the transmembrane potential of dog Purkinje fibers paced at a basic cycle length of stimulation of 300 ms, repolarization time to -60 mV; format: functional; settings: Canis lupus familiaris; Purkinje fiber; summary of the method: as §2
[8] = tested on: Canis familiaris; experiment: Mean arterial pressure, after intravenous administration in open-chest anesthetized dogs at dose of 0.05 mg/kg; format: functional, Canis lupus familiaris, Artery; settings: dose 5.0 mg/kg, in the assay text read “5.0 mg/kg” for “0.05 mg/kg”
Summary of the method: (§3)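 Mongrel dogs, pentobarbital-anesthetized (30 mg/kg iv plus 5 mg/kg per h), open chest. Compound given iv. Atrial and ventricular effective refractory periods and conduction times measured during pacing at 300 ms, along with heart rate and mean arterial pressure. Two doses per compound, chosen from dose-response runs. Values are % change from predrug, mean ± SE.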

[9] = tested on: Canis familiaris; experiment: Ventricular conduction time, after intravenous administration in open-chest anesthetized dogs at dose of 0.5 mg/kg; format: functional, Canis lupus familiaris, Heart; settings: dose 10.0 mg/kg, in the assay text read “10.0 mg/kg” for “0.5 mg/kg”; summary of the method: as §3
[10] = organism: Canis familiaris; experiment: Effect on the transmembrane potential of dog Purkinje fibers paced at a basic cycle length of stimulation of 1000 ms, repolarization time to -60 mV, at a concentration of 0.3 uM; format: functional; settings: Canis lupus familiaris, Purkinje fiber; summary of the method: as §2
[11] = tested on: Canis familiaris; experiment: Atrial effective refractory period, after intravenous administration in open-chest anesthetized dogs at dose of 10.0 mg/kg
[12] = tested on: Canis familiaris; experiment: Ventricular effective refractory period, after intravenous administration in open-chest anesthetized dogs at dose of 0.05 mg/kg; format: functional, Canis lupus familiaris, Heart; settings: dose 5.0 mg/kg, in the assay text read “5.0 mg/kg” for “0.05 mg/kg”; summary of the method: as §3
[13] = tested on: Canis familiaris; experiment: Ventricular effective refractory period, after intravenous administration in open-chest anesthetized dogs at dose of 0.5 mg/kg; format: functional, Canis lupus familiaris, Heart; settings: dose 10.0 mg/kg, in the assay text read “10.0 mg/kg” for “0.5 mg/kg”; summary of the method: as §3
[14] = tested on: Canis familiaris; experiment: Heart rate, after intravenous administration in open-chest anesthetized dogs at dose of 0.05 mg/kg; format: functional, Canis lupus familiaris; settings: dose 5.0 mg/kg, in the assay text read “5.0 mg/kg” for “0.05 mg/kg”; summary of the method: as §3
[15] = tested on: Canis familiaris; experiment: Heart rate, after intravenous administration in open-chest anesthetized dogs at dose of 0.5 mg/kg; format: functional, Canis lupus familiaris; settings: dose 10.0 mg/kg, in the assay text read “10.0 mg/kg” for “0.5 mg/kg”; summary of the method: as §3
[16] = tested on: Canis familiaris; experiment: Mean arterial pressure, after intravenous administration in open-chest anesthetized dogs at dose of 0.5 mg/kg; format: functional, Canis lupus familiaris, Artery; settings: dose 10.0 mg/kg, in the assay text read “10.0 mg/kg” for “0.5 mg/kg”; summary of the method: as §3
[17] = organism: Canis familiaris; experiment: Effect on the transmembrane potential of dog Purkinje fibers paced at a basic cycle length of stimulation of 1000 ms, repolarization time to -60 mV; format: functional; settings: Canis lupus familiaris; Purkinje fiber; summary of the method: as §2
[18] = tested on: Canis familiaris; experiment: Atrial conduction time, after intravenous administration in open-chest anesthetized dogs at dose of 10.0 mg/kg
[19] = organism: Canis familiaris; experiment: Effect on the transmembrane potential of dog Purkinje fibers paced at a basic cycle length of stimulation of 1000 ms, repolarization time to -60 mV at 3 uM concentration; format: functional; settings: Canis lupus familiaris, Purkinje fiber; summary of the method: as §2
[20] = tested on: Canis familiaris; experiment: Effect on atrial conduction time, after intravenous administration in open-chest anesthetized dogs at dose of 1.0 mg/kg; format: functional, Canis lupus familiaris, Cardiac atrium
[21] = tested on: Canis familiaris; experiment: Effect on atrial effective refractory period, after intravenous administration in open-chest anesthetized dogs at dose of 5.0 mg/kg; format: functional, Canis lupus familiaris, Cardiac atrium
[22] = tested on: Canis familiaris; experiment: Effect on atrial effective refractory period, after intravenous administration in open-chest anesthetized dogs at dose of 1.0 mg/kg; format: functional, Canis lupus familiaris, Cardiac atrium
[23] = tested on: Canis familiaris; experiment: Effect on heart rate, after intravenous administration in open-chest anesthetized dogs at dose of 5.0 mg/kg; format: functional, Canis lupus familiaris
[24] = tested on: Canis familiaris; experiment: Effect on ventricular conduction time, after intravenous administration in open-chest anesthetized dogs at dose of 5.0 mg/kg; format: functional, Canis lupus familiaris, Cardiac ventricle
[25] = tested on: Canis familiaris; experiment: Effect on ventricular effective refractory period, after intravenous administration in open-chest anesthetized dogs at dose of 5.0 mg/kg; format: functional, Canis lupus familiaris, Cardiac ventricle; summary of the method: as §3
[26] = tested on: Canis familiaris; experiment: Effect on ventricular conduction time, after intravenous administration in open-chest anesthetized dogs at dose of 1.0 mg/kg; format: functional, Canis lupus familiaris, Cardiac ventricle
[27] = organism: Canis familiaris; experiment: Effect on the transmembrane potential of dog Purkinje fibers paced at a basic cycle length of stimulation of 300 ms, repolarization time to -60 mV at 3 uM concentration; format: functional; settings: Canis lupus familiaris, Purkinje fiber; summary of the method: as §2
[28] = tested on: Canis familiaris; experiment: Effect on atrial conduction time, after intravenous administration in open-chest anesthetized dogs at dose of 5.0 mg/kg; format: functional, Canis lupus familiaris, Cardiac atrium
[29] = tested on: Canis familiaris; experiment: Effect on ventricular effective refractory period, after intravenous administration in open-chest anesthetized dogs at dose of 1.0 mg/kg; format: functional, Canis lupus familiaris, Cardiac ventricle; summary of the method: as §3
[30] = tested on: Canis familiaris; experiment: Effect on heart rate, after intravenous administration in open-chest anesthetized dogs at dose of 1.0 mg/kg; format: functional, Canis lupus familiaris
[31] = tested on: Canis familiaris; experiment: Effect on mean arterial pressure, after intravenous administration in open-chest anesthetized dogs at dose of 1.0 mg/kg; format: functional, Canis lupus familiaris, Artery
[32] = tested on: Canis familiaris; experiment: Effect on mean arterial pressure, after intravenous administration in open-chest anesthetized dogs at dose of 5.0 mg/kg; format: functional, Canis lupus familiaris, Artery
[33] = tested on: Canis familiaris; experiment: Effect on ventricular conduction time, after intravenous administration in open-chest anesthetized dogs at dose of 0.5 mg/kg; format: functional, Canis lupus familiaris, Cardiac ventricle
[34] = tested on: Canis familiaris; experiment: Effect on atrial conduction time, after intravenous administration in open-chest anesthetized dogs at dose of 0.5 mg/kg; format: functional, Canis lupus familiaris, Cardiac atrium
[35] = tested on: Canis familiaris; experiment: Effect on mean arterial pressure, after intravenous administration in open-chest anesthetized dogs at dose of 0.05 mg/kg; format: functional, Canis lupus familiaris, Artery
[36] = organism: Canis familiaris; experiment: Effect on the transmembrane potential of dog Purkinje fibers paced at a basic cycle length of stimulation of 300 ms, repolarization time to -60 mV, at a concentration of 0.3 uM; format: functional; settings: Canis lupus familiaris, Purkinje fiber; summary of the method: as §2
[37] = tested on: Canis familiaris; experiment: Effect on ventricular effective refractory period, after intravenous administration in open-chest anesthetized dogs at dose of 0.5 mg/kg; format: functional, Canis lupus familiaris, Cardiac ventricle
[38] = tested on: Canis familiaris; experiment: Effect on heart rate, after intravenous administration in open-chest anesthetized dogs at dose of 0.5 mg/kg; format: functional, Canis lupus familiaris
[39] = tested on: Canis familiaris; experiment: Effect on mean arterial pressure, after intravenous administration in open-chest anesthetized dogs at dose of 0.5 mg/kg; format: functional, Canis lupus familiaris, Artery
[40] = tested on: Canis familiaris; experiment: Effect on heart rate, after intravenous administration in open-chest anesthetized dogs at dose of 0.05 mg/kg; format: functional, Canis lupus familiaris
[41] = tested on: Canis familiaris; experiment: Effect on ventricular conduction time, after intravenous administration in open-chest anesthetized dogs at dose of 0.05 mg/kg; format: functional, Canis lupus familiaris, Cardiac ventricle
[42] = tested on: Canis familiaris; experiment: Atrial conduction time, after intravenous administration in open-chest anesthetized dogs at dose of 0.05 mg/kg; format: functional, Canis lupus familiaris, Cardiac atrium
[43] = tested on: Canis familiaris; experiment: Effect on trial effective refractory period, after intravenous administration in open-chest anesthetized dogs at dose of 0.5 mg/kg; format: functional, Canis lupus familiaris
[44] = tested on: Canis familiaris; experiment: Atrial effective refractory period, after intravenous administration in open-chest anesthetized dogs at dose of 0.05 mg/kg; format: functional, Canis lupus familiaris, Cardiac atrium
[45] = tested on: Canis familiaris; experiment: Effect on ventricular effective refractory period, after intravenous administration in open-chest anesthetized dogs at dose of 0.05 mg/kg; format: functional, Canis lupus familiaris, Cardiac ventricle
[46] = Maximum rate of depolarization of the upstroke of the action potentia at 3 uM concentration; summary of the method: as §1

Vmax [1]: -3
Structure (SMILES): Cl.Cn1c(N2CCN(C(=O)c3ccc(NS(C)(=O)=O)cc3)CC2)nc2ccccc21
Change [2]: 33% | APD60 [3]: 6 | APD60 [4]: 33 | APD60 [5]: 17 | APD60 [6]: 75

Structure (SMILES): CN(CCN1CCn2c1nc1ccccc12)S(=O)(=O)c1ccc(NS(C)(=O)=O)cc1.Cl
APD60 [7]: 16 | Change [8]: -9% | Change [9]: -5% | APD60 [10]: 30 | Change [11]: 66% | Change [12]: 18% | Change [13]: 19% | Change [14]: -15% | Change [15]: -24% | Change [16]: -8% | APD60 [17]: 30 | Change [18]: 3%

Structure (SMILES): CS(=O)(=O)Nc1ccc(S(=O)(=O)NCCNc2ncccn2)cc1
APD60 [7]: -4 | APD60 [17]: 24

Vmax [1]: -5 and -3
Structure (SMILES): CN(CCN(C)c1nc2ccccc2n1C)C(=O)c1ccc(NS(C)(=O)=O)cc1.Cl
APD60 [19]: 65 | Change [20]: -1% | Change [21]: 44% | Change [22]: 18% | Change [23]: -27% | Change [24]: -6% | Change [25]: 24% | Change [26]: -1% | APD60 [27]: 17 | Change [28]: -3% | Change [29]: 10% | Change [30]: -6% | Change [31]: 5% | Change [32]: -1%

Structure (SMILES): CN(CCN(C)c1ccc2ccccc2n1)C(=O)c1ccc(NS(C)(=O)=O)cc1
APD60 [7]: 17 | APD60 [17]: 36

Structure (SMILES): CN(CCOc1ccc(NS(C)(=O)=O)cc1)CCc1ccc(NS(C)(=O)=O)cc1 [DOFETILIDE]
APD60 [7]: 30 | Change [33]: -4% | Change [34]: -9% | Change [35]: 1% | APD60 [36]: 42 | Change [37]: 27% | Change [38]: -24% | Change [39]: -2% | Change [40]: -14% | Change [41]: -4% | Change [42]: -4% | Change [43]: 65% | APD60 [17]: 67 | Change [44]: 46% | Change [45]: 23%

Structure (SMILES): CN(CCN(C)S(=O)(=O)c1ccc(NS(C)(=O)=O)cc1)c1ncc2ccccc2n1
APD60 [7]: 18 | APD60 [17]: 29

Vmax [1]: 1 | Vmax [46]: 6
Structure (SMILES): CN(CCNc1nc2ccccc2n1C)S(=O)(=O)c1ccc(NS(C)(=O)=O)cc1.Cl
APD60 [19]: 67 | APD60 [27]: 19
